An excerpt weighted towards active compounds, which were near 4.6% of everything screened.
PolyA inhibitor: blocks polyadenylation in yeast reporter cells; S. cerevisiae SKY197-pL101 polyadenylation reporter, beta-gal luminescence; efflux-impaired pdr1/pdr3 knockout yeast; score 100 = 6 SD above DMSO; activity score, % at 12 µM; AID 1875; hit rate 0.02% among 300,000;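 active = lowest replicate activity score at least 50, where 100 means six control SD above control mean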;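 note: yeast exposed to compound for 9 h at 30 °C; higher score means more reporter readthrough which indicates perturbed polyadenylation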
NALP1 yeast inh: blocks the NALP1 inflammasome reconstituted in yeast; AID 2071; S. cerevisiae NALP1/ASC/caspase-1 growth, X-gal OD620, 72 h; hit rate 0.61% among 280,000; inhibition, % at 10 µM; in the data active = inhibition mostly above about 24%, no sharp cut-off; inactive = mostly below about 32%
Arrestin-AP2 inh: blocks beta-arrestin peptide binding to AP2 adaptin | FITC-arrestin peptide / GST-AP2 beads, flow cytometry; AP2 beta2 appendage carries R879A mutation | hit rate 0.31% among 340,000 | AID 504490 | inhibition, % at 10 µM;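 active = inhibition above a set limit, near 3 SD of compounds lacking own fluorescence, cut at about 54% in these data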;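 note: plate controls were DMSO wells for no effect and 5 µM unlabelled arrestin peptide for full effect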
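system = GST-tagged AP2 beta2-adaptin appendage (R879A) on 4 µm glutathione beads | reagent = FITC-labelled arrestin peptide probe, 50 nM final | schedule = compound with beads 12 min RT, then probe 1 h RT | signal = HyperCyt-sampled flow cytometry, FL1 channel, ex 488/em 535 nm | read-out = percent response from loss of bead-bound FITC fluorescence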
DSG3 Ab inh: inhibitors of pemphigus antibody binding to human desmoglein-3 | P32926 | binding (percent of control), % at 10 µM | DSG3-coupled beads, scFv-anti-DSG3-GFP binding, flow cytometry; stronger effect = lower value | hit rate 0.48% among 310,000;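 active = binding more than 3 SD below its plate's average and above zero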
ALR H2O2 inh: human ALR oxidase inhibition via reduced H2O2; hit rate 3.8% among 290,000; inhibition, % (test concentration not listed); purified ALR, DTT oxidation, H2O2 HRP-luminol luminescence;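 active = mean replicate inhibition above about 79%, with every replicate also reaching it, limit read from the data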
Target sequence (P55789 whole entry, looked up): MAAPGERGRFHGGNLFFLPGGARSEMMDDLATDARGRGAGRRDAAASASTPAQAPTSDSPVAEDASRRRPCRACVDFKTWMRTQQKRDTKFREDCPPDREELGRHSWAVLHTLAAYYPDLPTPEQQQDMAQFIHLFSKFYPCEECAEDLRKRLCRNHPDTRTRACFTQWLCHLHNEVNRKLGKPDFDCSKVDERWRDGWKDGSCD
NALP3 yeast inh: blocks the NALP3 inflammasome reconstituted in yeast; Yeast reconstituted NLRP3/ASC/caspase-1, beta-gal luminescence, 24 h; inhibition, % at 10 µM; hit rate 0.39% among 330,000;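 active = inhibition of 50% or more; inactive = inhibition below 50%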;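 note: plate controls were induced DMSO wells for no effect and uninduced yeast grown without galactose for full effect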
* hit, by the source's call.

For CC1(c2ccccc2Br)NC(=O)N(CC(=O)NC2CCCCC2)C1=O (stereo not given) the results were Arrestin-AP2 inh -4, DSG3 Ab inh 105, ALR H2O2 inh 5 and NALP3 yeast inh 23.
`COc1ccc(C(=O)n2nc(C#N)c(C#N)c2N)cc1` gave PolyA inhibitor -8, NALP1 yeast inh 37*, Arrestin-AP2 inh 1, ALR H2O2 inh -12 and NALP3 yeast inh 18.
`O=C(Nc1ccccc1N1CCCC1)c1cccc(Cl)c1Cl` gave PolyA inhibitor -36, NALP1 yeast inh -12, Arrestin-AP2 inh 0, DSG3 Ab inh 88, ALR H2O2 inh 98* and NALP3 yeast inh 3.
`O=C(Nc1cccnc1)c1ccc2ccccc2c1O` gave PolyA inhibitor 4, NALP1 yeast inh 4, Arrestin-AP2 inh 17, DSG3 Ab inh 93, ALR H2O2 inh 91* and NALP3 yeast inh 23.
Screening Cc1ccc(NC(=O)CSc2nc3ccccc3c(=O)n2Cc2cccs2)cc1 returned PolyA inhibitor 6, NALP1 yeast inh 10, Arrestin-AP2 inh 8, DSG3 Ab inh 120, ALR H2O2 inh -37 and NALP3 yeast inh -9.
For CC12CCC(C(=O)N/N=C/c3ccc(O)cc3)(OC1=O)C2(C)C (stereo not given) the results were PolyA inhibitor -1, NALP1 yeast inh 8, Arrestin-AP2 inh -5, DSG3 Ab inh 99, ALR H2O2 inh 99* and NALP3 yeast inh 1.
Cc1cc2nc(-c3ccc(SCC(=O)NC(C)C)nc3)[nH]c2cc1C was read as PolyA inhibitor 4, NALP1 yeast inh 9, ALR H2O2 inh -4 and NALP3 yeast inh 1.
Screening Cc1nn(CC(C)C(=O)N2CCN(S(=O)(=O)c3ccc(Cl)cc3)CC2)c(C)c1C (stereo not given) returned PolyA inhibitor 5, NALP1 yeast inh 8, Arrestin-AP2 inh -7, ALR H2O2 inh 44 and NALP3 yeast inh 8.
Screening CCOC(=O)CSc1nnc(-c2ccccc2NC(=O)c2ccccc2)o1 returned PolyA inhibitor 0, NALP1 yeast inh 15, Arrestin-AP2 inh -12, DSG3 Ab inh 69*, ALR H2O2 inh -6 and NALP3 yeast inh -2.
For Cc1cc(C)cc(OCC(=O)NNC(=O)CC(C)c2ccccc2)c1 (stereo not given) the results were DSG3 Ab inh 96.
Fc1ccccc1/C=N/n1c(C2CCCCC2)n[nH]c1=S was read as PolyA inhibitor -35, NALP1 yeast inh -1, Arrestin-AP2 inh -5, DSG3 Ab inh 101 and NALP3 yeast inh 15.
Screening COc1ccccc1C(=O)Nc1cccc(-c2cn3ccsc3n2)c1 returned NALP1 yeast inh -1.
Screening CCNc1nc(NC(C)C)nc(NC(C)(C)C)n1 returned PolyA inhibitor 11, NALP1 yeast inh 30*, Arrestin-AP2 inh -2, DSG3 Ab inh 102, ALR H2O2 inh 16 and NALP3 yeast inh 16.
COc1ccc(CC(=O)Nc2ccc(S(=O)(=O)Nc3cc(C)nc(C)n3)cc2)cc1OC was read as DSG3 Ab inh 95.
`COc1cccc(/C=C2/C(=O)NN(c3ccc(C)c(C)c3)C2=O)c1` gave PolyA inhibitor 15, NALP1 yeast inh 13, Arrestin-AP2 inh -2, DSG3 Ab inh 122, ALR H2O2 inh 99* and NALP3 yeast inh 16.
CCCCn1c(N)c(N(CCOC)C(=O)CSc2n[nH]c(-c3ccc(OC)cc3)n2)c(=O)[nH]c1=O was read as PolyA inhibitor 10, NALP1 yeast inh 18, Arrestin-AP2 inh -21, DSG3 Ab inh 111, ALR H2O2 inh 50 and NALP3 yeast inh 12.
For CC(C)NC(=O)Nc1ccc2c(c1)C(=O)N([C@@H](C)CO)C[C@H](C)[C@H](CN(C)S(=O)(=O)c1ccccc1)OCCCC[C@H](C)O2 the results were DSG3 Ab inh 107.
Screening CC(=O)N1c2ccc(S(=O)(=O)N3CCCC(C(=O)N4CCCC(C)C4)C3)cc2CC1C (stereo not given) returned PolyA inhibitor -28, NALP1 yeast inh 26, Arrestin-AP2 inh 10, DSG3 Ab inh 107, ALR H2O2 inh 7 and NALP3 yeast inh 18.
Screening Cc1cc(C(=O)Nc2nc3c(C)cccc3s2)c(C)o1 returned PolyA inhibitor -4, NALP1 yeast inh 40, Arrestin-AP2 inh -2, DSG3 Ab inh 109, ALR H2O2 inh 95* and NALP3 yeast inh 6.
`N#Cc1cnn2cc(-c3ncc(C(F)(F)F)cc3Cl)cnc12` gave PolyA inhibitor 2, NALP1 yeast inh 33, Arrestin-AP2 inh 4, DSG3 Ab inh 97, ALR H2O2 inh 85* and NALP3 yeast inh 9.
COc1ccc(N2C(=O)CSC2c2ccc(F)c(F)c2)cc1 (stereo not given) was read as PolyA inhibitor -21, NALP1 yeast inh 21, Arrestin-AP2 inh -15, DSG3 Ab inh 98 and NALP3 yeast inh 4.
NS(=O)(=O)c1ccc(S(=O)(=O)N2CCCC(c3ccccc3)C2)cc1 (stereo not given) was read as DSG3 Ab inh 112.
COc1ccc(N2CCN(C(=O)NC3CCCCC3)CC2)cc1 was read as PolyA inhibitor 9, NALP1 yeast inh -93, Arrestin-AP2 inh 30, ALR H2O2 inh 81* and NALP3 yeast inh 18.
For O=C(NNC1=C(C(=O)C(F)(F)F)CCC1)c1cccc(O)c1 the results were PolyA inhibitor 19, NALP1 yeast inh -15, Arrestin-AP2 inh 21, ALR H2O2 inh 53 and NALP3 yeast inh 18.
For CCN(CC)c1ccc(/C=N/NC(=O)Nc2ccccc2)cc1 the results were PolyA inhibitor 4, NALP1 yeast inh -19, Arrestin-AP2 inh 15, DSG3 Ab inh 101, ALR H2O2 inh 34 and NALP3 yeast inh 31.
For Nc1ccccc1-n1c(=O)n(Cc2ccccc2F)c(=O)c2[nH]cnc21 the results were PolyA inhibitor 10, NALP1 yeast inh -6, Arrestin-AP2 inh 8, DSG3 Ab inh 100, ALR H2O2 inh 0 and NALP3 yeast inh 14.
For O=C1CSC(c2ccc(F)c(F)c2)N1c1ccccc1F (stereo not given) the results were PolyA inhibitor 18, NALP1 yeast inh 7, Arrestin-AP2 inh -17, DSG3 Ab inh 114, ALR H2O2 inh 98* and NALP3 yeast inh -14.
For CC(=O)c1ccccc1NC(=O)COC(=O)/C=C/c1ccc(C)o1 the results were PolyA inhibitor -15, NALP1 yeast inh 19, Arrestin-AP2 inh 14, ALR H2O2 inh 96* and NALP3 yeast inh 9.
Screening Cc1cc(C)nc(NNC(=O)c2ccccc2O)n1 returned PolyA inhibitor 0, NALP1 yeast inh -8, Arrestin-AP2 inh 2, DSG3 Ab inh 104, ALR H2O2 inh 95* and NALP3 yeast inh 10.
COc1ccc(NC(=O)CSc2nn3c(=O)c(C)nnc3s2)cc1 was read as PolyA inhibitor 13, NALP1 yeast inh -13, Arrestin-AP2 inh 4, ALR H2O2 inh 65 and NALP3 yeast inh 17.
`O=C(Nc1ccc(Cl)cc1)c1ccc(OCC2CCCO2)cc1` (stereo not given) gave PolyA inhibitor -5, NALP1 yeast inh 35*, Arrestin-AP2 inh -1, DSG3 Ab inh 97, ALR H2O2 inh -2 and NALP3 yeast inh 29.

Bioassay records: PubChem BioAssay, several laboratories
